Measured values: ChEMBL document CHEMBL3243989, “Antibacterial N-[omega, omega'-bis(alicyclic and aryl)-sec-alkyl]poly(methylene)triamine and -tetramine hydrochloride salts” (J Med Chem, 1979)
In brackets after ≈: the same amount, converted by molar mass. Activity calls are given as the source filed them. The calls are words filed in the database; no cut-off is given here.

Assays:
[1] = Lipophilicity, log P of the compound; details: octanol/water
[2] = system: Proteus vulgaris; assay: Antibacterial activity against Proteus vulgaris MB838 assessed as growth inhibition at 200 ug/mL; assay type: functional, organism-based
[3] = system: Pseudomonas aeruginosa; assay: Antibacterial activity against Pseudomonas aeruginosa MB418 assessed as growth inhibition; assay type: functional
Procedure, shortened: (§1)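 MIC (µg/mL) by in vitro growth inhibition in an assay system at pH 7.4. Tetracycline was run routinely to check medium, incubation conditions and inoculum virility.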

[4] = system: Pseudomonas aeruginosa; assay: Antibacterial activity against Pseudomonas aeruginosa MB2245 assessed as growth inhibition; assay type: functional; procedure, shortened: as §1
[5] = system: Staphylococcus aureus; assay: Antibacterial activity against Staphylococcus aureus MB108 assessed as growth inhibition; assay type: functional; procedure, shortened: as §1
[6] = system: Staphylococcus aureus; assay: Antibacterial activity against Staphylococcus aureus MB2865 assessed as growth inhibition; assay type: functional; procedure, shortened: as §1
[7] = system: Bacillus subtilis; assay: Antibacterial activity against Bacillus subtilis MB964 assessed as growth inhibition; assay type: functional; procedure, shortened: as §1
[8] = system: Salmonella; assay: Antibacterial activity against Salmonella schottmuelleri MB2837 assessed as growth inhibition; assay type: functional; procedure, shortened: as §1
[9] = system: Escherichia coli; assay: Antibacterial activity against Escherichia coli MB2884 assessed as growth inhibition; assay type: functional; procedure, shortened: as §1
[10] = system: Klebsiella aerogenes; assay: Antibacterial activity against Klebsiella aerogenes MB1503 assessed as growth inhibition; assay type: functional; procedure, shortened: as §1
[11] = system: Bordetella bronchiseptica; assay: Antibacterial activity against Bordetella bronchiseptica MB3551 assessed as growth inhibition; assay type: functional; procedure, shortened: as §1
[12] = system: Bordetella bronchiseptica; assay: Antibacterial activity against Bordetella bronchiseptica MB905 assessed as growth inhibition; assay type: functional; procedure, shortened: as §1
[13] = system: Streptococcus pyogenes; assay: Antibacterial activity against Streptococcus pyogenes assessed as growth inhibition at 2 to 8 ug/mL; assay type: functional, organism-based
[14] = system: Pasteurella multocida; assay: Antibacterial activity against Pasteurella multocida MB7 assessed as growth inhibition at 2 to 8 ug/mL; assay type: functional, organism-based
[15] = system: Corynebacterium pseudodiphtheriticum; assay: Antibacterial activity against Corynebacterium pseudodiphtheriticum assessed as growth inhibition at 15 ug/mL; assay type: functional, organism-based
[16] = system: Corynebacterium pseudodiphtheriticum; assay: Antibacterial activity against Corynebacterium pseudodiphtheriticum assessed as growth inhibition at 2 to 8 ug/mL; assay type: functional, organism-based
[17] = Metal chelate stability constant of the compound assessed as copper ion complex formation; assay type: physicochemical

Row | Compound | logP [1] | growth inhibition (GI) [2] | MIC [3] [µg/mL] | MIC [4] [µg/mL] | MIC [5] [µg/mL] | MIC [6] [µg/mL] | MIC [7] [µg/mL] | MIC [8] [µg/mL] | MIC [9] [µg/mL] | MIC [10] [µg/mL] | MIC [11] [µg/mL] | MIC [12] [µg/mL] | growth inhibition (GI) [13] | growth inhibition (GI) [14] | growth inhibition (GI) [15] | growth inhibition (GI) [16] | log K [17]
1 | NCCNCCNCCN [TRIENTINE] | -0.82 |  |  |  |  |  |  |  |  |  |  |  |  |  |  |  | 
2 | CC(C)(C)c1ccc(CCCC(CCCc2ccc(C(C)(C)C)cc2)NCCCNCCCNCCCN)cc1.Cl |  | inactive | 80 | 100 | 30 | 20 | 10 | 15 | > 200 | > 200 | 30 | 20 | Active | Active | Active |  | 
3 | Cc1ccc(CCC(CCc2ccc(C)cc2)NCCCNCCCN)cc1.Cl |  | inactive | 60 | 40 | 30 | 50 | 4 | 10 | 50 | 15 | 6 | 4 | Active | Active |  | inactive | 
4 | CN(C)[C@@H]1C(O)=C(C(N)=O)C(=O)[C@@]2(O)C(O)=C3C(=O)c4c(O)cccc4[C@@](C)(O)[C@H]3C[C@@H]12 [TETRACYCLINE] |  | inactive | 20 (≈ 45 µM) | 30 (≈ 67.5 µM) | 2 (≈ 4.5 µM) | 2 (≈ 4.5 µM) | 2 (≈ 4.5 µM) | 2 (≈ 4.5 µM) | 30 (≈ 67.5 µM) | 2 (≈ 4.5 µM) | 2 (≈ 4.5 µM) | 2 (≈ 4.5 µM) | Active | Active |  | inactive | 
5 | CC(C)(C)c1ccc(CCC(CCc2ccc(C(C)(C)C)cc2)NCCCNCCCN)cc1.Cl |  | inactive | 8 | 15 | 6 | 15 | 2 | 4 | 6 | 15 | 4 | 4 | Active | Active |  | inactive | 
6 | CC1(C)C2CCC(C2)C1CCC(CCC1C2CCC(C2)C1(C)C)NCCCN1CCN(CCCN)CC1.Cl (centres undefined) |  | inactive | 200 | 200 | 6 | 20 | 8 | 6 | 20 | 4 | 8 | 4 | Active | Active |  | inactive | 
7 | CC(C)C1CCC(CCC(CCC2CCC(C(C)C)CC2)NCCCNCCCN)CC1.Cl (centres undefined) |  | inactive | 60 | 60 | 20 | 40 | 6 | 20 | 50 | 50 | 10 | 10 | Active | Active |  | inactive | 
8 | CC1(C)C2CCC(C2)C1CCC(CCC1C2CCC(C2)C1(C)C)NCCNCCN.Cl (centres undefined) |  | inactive | 200 | > 200 | 6 | 6 | 6 | 50 | 4 | 10 | 4 | 4 | Active | Active |  | inactive | 
9 | NCCNCCCNCCN |  |  |  |  |  |  |  |  |  |  |  |  |  |  |  |  | 23.9
10 | NCCCNCCCN [NORSPERMIDINE] |  |  |  |  |  |  |  |  |  |  |  |  |  |  |  |  | 14.2
11 | Cl.NCCCNCCCNC(CCCC1CCCCC1)CCCC1CCCCC1 |  | inactive | 8 | 8 | 4 | 8 | 4 | 4 | 8 | 4 | 4 | 4 | Active | Active |  | inactive | 
12 | CC1(C)C2CCC(C2)C1CCC(CCC1C2CCC(C2)C1(C)C)NCCCNCCNCCCN.Cl (centres undefined) |  | inactive | 30 | 15 | 4 | 8 | 4 | 4 | 30 | 15 | 4 | 4 | Active | Active |  | inactive | 
13 | Cl.NCCCNCCCNC(CCC1CCCCC1)CCC1CCCCC1 |  | inactive | 30 | 15 | 2 | 10 | 2 | 2 | 15 | 6 | 2 | 2 | Active | Active |  | inactive | 
14 | CC1(C)C2CCC(C2)C1CCC(CCC1C2CCC(C2)C1(C)C)NCCNCCCNCCN.Cl (centres undefined) |  | inactive | 30 | 15 | 6 | 6 | 6 | 6 | 8 | 10 | 6 | 8 | Active | Active |  | inactive | 
15 | CC(C)c1ccc(CCCC(CCCc2ccc(C(C)C)cc2)NCCNCCNCCN)cc1.Cl |  | inactive | 8 | 80 | 6 | 20 | 4 | 10 | 15 | 60 | 30 | 30 | Active | Active |  | inactive | 
16 | CC1(C)C2CCC(C2)C1CCC(CCC1C2CCC(C2)C1(C)C)NCCN(CCN)CCN.Cl (centres undefined) |  | inactive | 50 | 8 | 4 | 8 | 4 | 4 | 8 | 8 | 4 | 4 | Active | Active |  | inactive | 
17 | Cl.NCCCNCCCNC(CCCCC1CCCCC1)CCCCC1CCCCC1 |  | inactive | 10 | 15 | 10 | 20 | 8 | 6 | 20 | 20 | 4 | 4 | Active | Active |  | inactive | 
18 | Cl.NCCNCCNC(CCC1CCCCC1)CCC1CCCCC1 |  | inactive | 100 | 100 | 4 | 15 | 4 | 2 | 10 | 8 | 4 | 4 | Active | Active |  | inactive | 
19 | CC(C)(C)c1ccc(CCCC(CCCc2ccc(C(C)(C)C)cc2)NCCNCCNCCN)cc1.Cl |  | inactive | 100 | 100 | 20 | 30 | 15 | 8 | 60 | 50 | 60 | 8 | Active | Active |  | inactive | 
20 | CC(C)c1ccc(CCC(CCc2ccc(C(C)C)cc2)NCCNCCNCCN)cc1.Cl |  | inactive | 40 | 60 | 6 | 30 | 6 | 4 | 30 | 40 | 15 | 8 | Active | Active |  | inactive | 
21 | CC1(C)C2CCC(C2)C1CCC(CCC1C2CCC(C2)C1(C)C)NCCCNCCCN.Cl (centres undefined) |  | inactive | 8 | 10 | 4 | 10 | 4 | 4 | 8 | 4 | 4 | 4 | Active | Active |  | inactive | 
22 | Cc1ccc(C(C)(C)C)cc1CCCC(CCCc1cc(C(C)(C)C)ccc1C)NCCNCCNCCN.Cl |  | inactive | 50 | 80 | 15 | 60 | 4 | 10 | 60 | 10 | 10 | 15 | Active | Active |  | inactive | 
